Here are results for 11 molecules from ChEMBL document CHEMBL1156729, “Novel synthesis and pharmacological evaluation as alpha2-adrenoceptor ligands of O-phenylisouronium salts” (Bioorg Med Chem, 2008).

One may read the pKi as −log10 of the Ki, conventionally taken in molar units. Higher therefore signals a low Ki.

This test can be described thus: Displacement of [3H]RX821002 from alpha2 adrenoceptor in human prefrontal cortex neural membrane. The test is classed as tissue-based. In outline: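 Postmortem human PFC P2 membranes (homogenized in 5 mM Tris–HCl pH 7.4, 1 mM MgCl2, 0.25 M sucrose; stored at −70 °C) incubated in 50 mM Tris–HCl pH 7.5 with 1 nM [3H]RX821002 and competitor (10 concentrations) 30 min at 25 °C. Bound ligand separated by GF/C filtration and counted by scintillation. Non-specific binding with 10^-5 M adrenaline. Ki by one-site nonlinear regression, expressed as pKi.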
For orientation: In a radioligand displacement assay an active substance lowers the binding of a labelled ligand.
As for `N=C(N)Oc1ccc(Oc2ccc(O)cc2)cc1`, the pKi came out at 4.49.

In turn, `Cc1ccc(OC(=N)N)cc1` registered a pKi of 5.09. To `N=C(N)Oc1ccc(Cc2ccc(OC(=N)N)cc2)cc1` belongs 5.4.

Turning to `N=C(N)Oc1ccc2c(c1)CCCC2`, the pKi is 5.35. The value for `N=C(N)Nc1ccc2c(c1)CCCC2` was 7.11; that for `N=C(N)Oc1ccc(Cc2ccc(O)cc2)cc1` was 4.98. The value for `COC1(C2=NCCN2)COc2ccccc2O1` (stereo unspecified) was 9.04; that for `N=C(N)Oc1ccc2c(c1)CCC2` was 5.27. In turn, `N=C(N)Oc1ccc(Sc2ccc(O)cc2)cc1` gave a negative logarithm of the Ki (pKi) of 4.94. To `N=C(N)Oc1ccc(Oc2ccc(OC(=N)N)cc2)cc1` belongs 4.72; to `N=C(N)Oc1ccc(Sc2ccc(OC(=N)N)cc2)cc1`, 5.1.
